# ChEMBL document CHEMBL1147748, “Overlapping, nonidentical binding sites of different classes of nonpeptide antagonists for the human gonadotropin-releasing hormone receptor” (J Med Chem, 2006)
# Legend:
# [1] = target: Gonadotropin-releasing hormone receptor (Homo sapiens, UniProt P30968, S203P); assay: Displacement of [125I]-His5, D-Tyr6]GnRH from mutant GnRHR, GnRHR S203P
# [2] = target: Gonadotropin-releasing hormone receptor (Homo sapiens, UniProt P30968, L117A); assay: Displacement of [125I]-His5, D-Tyr6]GnRH from mutant GnRHR, GnRHR L117A
# How it was run: (§1)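 Human GnRH-R (wild type or site-directed point mutant) was transiently expressed in COS-7 cells by electroporation, with cells cultured 36-48 h before membranes were prepared. Membranes (5-20 µg per point) were incubated 2 h at room temperature with 0.3 nM tracer and varying competitor in HEPES pH 7.5, 150 mM NaCl, 0.1% BSA, then filtered and counted.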
# [3] = target: Gonadotropin-releasing hormone receptor (Homo sapiens, UniProt P30968, S168A); assay: Displacement of [125I]-His5, D-Tyr6]GnRH from mutant GnRHR, GnRHR S168A
# [4] = target: Gonadotropin-releasing hormone receptor (Homo sapiens, UniProt P30968, Q189A); assay: Displacement of [125I]-His5, D-Tyr6]GnRH from mutant GnRHR, GnRHR Q189A; how it was run: as §1
# [5] = target: Gonadotropin-releasing hormone receptor (Homo sapiens, UniProt P30968, H306E); assay: Displacement of [125I]-His5, D-Tyr6]GnRH from mutant GnRHR, GnRHR H306E; how it was run: as §1
# [6] = target: Gonadotropin-releasing hormone receptor (Homo sapiens, UniProt P30968, N27A); assay: Displacement of [125I]-His5, D-Tyr6]GnRH from mutant GnRHR, GnRHR N27A; how it was run: as §1
# [7] = target: Gonadotropin-releasing hormone receptor (Homo sapiens, UniProt P30968, D293A); assay: Displacement of [125I]-His5, D-Tyr6]GnRH from mutant GnRHR, GnRHR D293A; how it was run: as §1
# [8] = target: Gonadotropin-releasing hormone receptor (Homo sapiens, UniProt P30968, Y284F); assay: Displacement of [125I]-His5, D-Tyr6]GnRH from mutant GnRHR, GnRHR Y284F
# [9] = target: Gonadotropin-releasing hormone receptor (Homo sapiens, UniProt P30968, E295Q); assay: Displacement of [125I]-His5, D-Tyr6]GnRH from mutant GnRHR, GnRHR E295Q; how it was run: as §1
# [10] = target: Gonadotropin-releasing hormone receptor (Homo sapiens, UniProt P30968, N305D); assay: Displacement of [125I]-His5, D-Tyr6]GnRH from mutant GnRHR, GnRHR N305D; how it was run: as §1
# [11] = target: Gonadotropin-releasing hormone receptor (Homo sapiens, UniProt P30968, Y290F); assay: Displacement of [125I]-His5, D-Tyr6]GnRH from mutant GnRHR, GnRHR Y290F
# [12] = target: Gonadotropin-releasing hormone receptor (Homo sapiens, UniProt P30968, E295K); assay: Displacement of [125I]-His5, D-Tyr6]GnRH from mutant GnRHR, GnRHR E295K; how it was run: as §1
# [13] = target: Gonadotropin-releasing hormone receptor (Homo sapiens, UniProt P30968, T51A); assay: Displacement of [125I]-His5, D-Tyr6]GnRH from mutant GnRHR, GnRHR T51A
# [14] = target: Gonadotropin-releasing hormone receptor (Homo sapiens, UniProt P30968, D293N); assay: Displacement of [125I]-His5, D-Tyr6]GnRH from mutant GnRHR, GnRHR D293N; how it was run: as §1
# [15] = target: Gonadotropin-releasing hormone receptor (Homo sapiens, UniProt P30968, L300A); assay: Displacement of [125I]-His5, D-Tyr6]GnRH from mutant GnRHR, GnRHR L300A; how it was run: as §1
# [16] = target: Gonadotropin-releasing hormone receptor (Homo sapiens, UniProt P30968, L300K); assay: Displacement of [125I]-His5, D-Tyr6]GnRH from mutant GnRHR, GnRHR L300K; how it was run: as §1
# [17] = target: Gonadotropin-releasing hormone receptor (Homo sapiens, UniProt P30968, K121A); assay: Displacement of [125I]-His5, D-Tyr6]GnRH from mutant GnRHR, GnRHR K121A; how it was run: as §1
# [18] = target: Gonadotropin-releasing hormone receptor (Homo sapiens, UniProt P30968, N315D); assay: Displacement of [125I]-His5, D-Tyr6]GnRH from mutant GnRHR, GnRHR N315D; how it was run: as §1
# [19] = target: Gonadotropin-releasing hormone receptor (Homo sapiens, UniProt P30968, D302A); assay: Displacement of [125I]-His5, D-Tyr6]GnRH from mutant GnRHR, GnRHR D302A; how it was run: as §1
# [20] = target: Gonadotropin-releasing hormone receptor (Homo sapiens, UniProt P30968, H306K); assay: Displacement of [125I]-His5, D-Tyr6]GnRH from mutant GnRHR, GnRHR H306K; how it was run: as §1
# [21] = target: Gonadotropin-releasing hormone receptor (Homo sapiens, UniProt P30968, D302Q); assay: Displacement of [125I]-His5, D-Tyr6]GnRH from mutant GnRHR, GnRHR D302Q; how it was run: as §1
# [22] = target: Gonadotropin-releasing hormone receptor (Homo sapiens, UniProt P30968, M24A); assay: Displacement of [125I]-His5, D-Tyr6]GnRH from mutant GnRHR, GnRHR M24A; how it was run: as §1
# [23] = target: Gonadotropin-releasing hormone receptor (Homo sapiens, UniProt P30968, Y290Q); assay: Displacement of [125I]-His5, D-Tyr6]GnRH from mutant GnRHR, GnRHR Y290Q
# [24] = target: Gonadotropin-releasing hormone receptor (Homo sapiens, UniProt P30968, S118N); assay: Displacement of [125I]-His5, D-Tyr6]GnRH from mutant GnRHR, GnRHR S118N
# [25] = target: Gonadotropin-releasing hormone receptor (Homo sapiens, UniProt P30968, Y290L); assay: Displacement of [125I]-His5, D-Tyr6]GnRH from mutant GnRHR, GnRHR Y290L
# [26] = target: Gonadotropin-releasing hormone receptor (Homo sapiens, UniProt P30968, S203Q); assay: Displacement of [125I]-His5, D-Tyr6]GnRH from mutant GnRHR, GnRHR S203Q
# [27] = target: Gonadotropin-releasing hormone receptor (Homo sapiens, UniProt P30968, K115Q); assay: Displacement of [125I]-His5, D-Tyr6]GnRH from mutant GnRHR, GnRHR K115Q; how it was run: as §1
# [28] = target: Gonadotropin-releasing hormone receptor (Homo sapiens, UniProt P30968, M24I); assay: Displacement of [125I]-His5, D-Tyr6]GnRH from mutant GnRHR, GnRHR M24I; how it was run: as §1
# [29] = target: Gonadotropin-releasing hormone receptor (Homo sapiens, UniProt P30968, F313L); assay: Displacement of [125I]-His5, D-Tyr6]GnRH from mutant GnRHR, GnRHR F313L; how it was run: as §1
# [30] = target: Gonadotropin-releasing hormone receptor (Homo sapiens, UniProt P30968, N315A); assay: Displacement of [125I]-His5, D-Tyr6]GnRH from mutant GnRHR, GnRHR N315A; how it was run: as §1
# Gonadotropin-releasing hormone receptor (Homo sapiens, UniProt P30968, K121A), sequence (P30968 whole entry K121A): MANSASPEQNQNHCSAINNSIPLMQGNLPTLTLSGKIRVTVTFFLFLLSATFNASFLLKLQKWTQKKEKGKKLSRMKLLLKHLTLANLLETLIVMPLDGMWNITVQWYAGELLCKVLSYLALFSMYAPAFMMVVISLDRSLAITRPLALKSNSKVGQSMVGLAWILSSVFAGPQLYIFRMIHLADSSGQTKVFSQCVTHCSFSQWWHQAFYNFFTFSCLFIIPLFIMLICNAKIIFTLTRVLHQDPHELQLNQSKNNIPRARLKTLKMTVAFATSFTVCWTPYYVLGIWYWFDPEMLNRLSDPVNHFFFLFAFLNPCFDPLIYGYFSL
# Gonadotropin-releasing hormone receptor (Homo sapiens, UniProt P30968, M24I), sequence (P30968 whole entry M24I): as the sequence (P30968 whole entry K121A) above, with M24I, A121K counted along it
# Gonadotropin-releasing hormone receptor (Homo sapiens, UniProt P30968, K115Q), sequence (P30968 whole entry K115Q): as the sequence (P30968 whole entry K121A) above, with K115Q, A121K counted along it
# Gonadotropin-releasing hormone receptor (Homo sapiens, UniProt P30968, M24A), sequence (P30968 whole entry M24A): as the sequence (P30968 whole entry K121A) above, with M24A, A121K counted along it
# Gonadotropin-releasing hormone receptor (Homo sapiens, UniProt P30968, D302Q), sequence (P30968 whole entry D302Q): as the sequence (P30968 whole entry K121A) above, with A121K, D302Q counted along it
# Gonadotropin-releasing hormone receptor (Homo sapiens, UniProt P30968, L300A), sequence (P30968 whole entry L300A): as the sequence (P30968 whole entry K121A) above, with A121K, L300A counted along it
# Gonadotropin-releasing hormone receptor (Homo sapiens, UniProt P30968, N27A), sequence (P30968 whole entry N27A): as the sequence (P30968 whole entry K121A) above, with N27A, A121K counted along it
# Gonadotropin-releasing hormone receptor (Homo sapiens, UniProt P30968, H306E), sequence (P30968 whole entry H306E): as the sequence (P30968 whole entry K121A) above, with A121K, H306E counted along it
# Gonadotropin-releasing hormone receptor (Homo sapiens, UniProt P30968, S203P), sequence (P30968 whole entry S203P): as the sequence (P30968 whole entry K121A) above, with A121K, S203P counted along it
# Gonadotropin-releasing hormone receptor (Homo sapiens, UniProt P30968, L300K), sequence (P30968 whole entry L300K): as the sequence (P30968 whole entry K121A) above, with A121K, L300K counted along it
# Gonadotropin-releasing hormone receptor (Homo sapiens, UniProt P30968, L117A), sequence (P30968 whole entry L117A): as the sequence (P30968 whole entry K121A) above, with L117A, A121K counted along it
# Gonadotropin-releasing hormone receptor (Homo sapiens, UniProt P30968, Y290F), sequence (P30968 whole entry Y290F): as the sequence (P30968 whole entry K121A) above, with A121K, Y290F counted along it
# Gonadotropin-releasing hormone receptor (Homo sapiens, UniProt P30968, H306K), sequence (P30968 whole entry H306K): as the sequence (P30968 whole entry K121A) above, with A121K, H306K counted along it
# Gonadotropin-releasing hormone receptor (Homo sapiens, UniProt P30968, D293N), sequence (P30968 whole entry D293N): as the sequence (P30968 whole entry K121A) above, with A121K, D293N counted along it
IC50 [1] [nM],IC50 [2] [nM],IC50 [3] [nM],IC50 [4] [nM],IC50 [5] [nM],IC50 [6] [nM],IC50 [7] [nM],IC50 [8] [nM],IC50 [9] [nM],IC50 [10] [nM],IC50 [11] [nM],IC50 [12] [nM],IC50 [13] [nM],IC50 [14] [nM],IC50 [15] [nM],IC50 [16] [nM],IC50 [17] [nM],IC50 [18] [nM],IC50 [19] [nM],IC50 [20] [nM],SMILES,also measured
41.4,4.8,8.9,10,48.8,8.8,24.5,28.8,15.2,46.5,39.6,9.6,15.8,32.6,87.9,277,82.3,49.3,11,101,COc1c(C)cc(-c2[nH]c3ccc(C(C)(C)C(=O)N(CC(C)C)CC(C)C)cc3c2[C@H](C)CNCCc2ccccc2)cc1C,IC50 [21]: 20.6 nM; IC50 [22]: 17.9 nM; IC50 [23]: 229 nM; IC50 [24]: 63.7 nM; IC50 [25]: 202 nM; IC50 [26]: 15.7 nM; IC50 [27]: 27 nM; IC50 [28]: 23.2 nM; IC50 [29]: 623 nM; IC50 [30]: 47.1 nM
5.4,4.1,4,2.4,52.8,5.8,5.7,2.8,2.4,41.1,48.8,3.1,3.1,4.7,18.2,35.3,267,1.5,42.2,66.2,CC(C)C[C@H](NC(=O)[C@@H](Cc1ccc(O)cc1)NC(=O)[C@H](Cc1c[nH]cn1)NC(=O)[C@H](CO)NC(=O)[C@H](Cc1c[nH]c2ccccc12)NC(=O)[C@H](Cc1c[nH]cn1)NC(=O)[C@@H]1CCC(=O)N1)C(=O)N[C@@H](CCCN=C(N)N)C(=O)N1CCC[C@H]1C(=O)NCC(N)=O,IC50 [21]: 26.5 nM; IC50 [22]: 5.9 nM; IC50 [23]: 192 nM; IC50 [24]: 1.1 nM; IC50 [25]: 951 nM; IC50 [26]: 2.9 nM; IC50 [27]: 8.2 nM; IC50 [28]: 2.2 nM; IC50 [29]: 5.6 nM; IC50 [30]: 0.8 nM
